Measured values from ChEMBL document CHEMBL1155605, “Effect of lichen metabolites on thylakoid electron transport and photophosphorylation in isolated spinach chloroplasts” (J Nat Prod, 2000).
One block for each compound: values may come before it. Activity calls are given as the source filed them. No cut-off for these calls is given here.

Assays:
[1] = system: Amaranthus hypochondriacus; assay: Phytogrowth-inhibitory activity against Amaranthus hypochondriacus assessed as inhibition of seedling growth; type: functional, organism-based
In short: (§1)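 Petri-dish seed assay at 28 °C, run at 1, 10, 100 and 1000 µg/mL with 2,4-D as positive control. Data analysed by ANOVA (p<0.05). IC50 in molar units obtained by Probit analysis of percent radicle growth inhibition.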

Echinochloa crus-galli [2] = assay: Phytogrowth-inhibitory activity against Echinochloa crusgalli assessed as inhibition of seedling germination; type: functional, organism-based
[3] = system: Amaranthus hypochondriacus; assay: Phytogrowth-inhibitory activity against Amaranthus hypochondriacus assessed as inhibition of seedling germination; type: functional, organism-based
Echinochloa crus-galli [4] = assay: Phytogrowth-inhibitory activity against Echinochloa crusgalli assessed as inhibition of seedling growth; type: functional, organism-based; in short: as §1
Spinacia oleracea [5] = assay: Effect on uncoupled photosystem 2 of spinach leaves chloroplast assessed as inhibition of electron transport from water to 2,6-dichlorophenol indophenol at 100 uM relative to control
In short: (§2)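 Uncoupled PSII as DCPIP-supported O2 evolution, monitored polarographically with a Clark electrode. Spinach thylakoids in 100 mM sorbitol, 5 mM MgCl2, 10 mM KCl, 15 mM tricine pH 8.0 and 0.5 mM KCN. Ferricyanide 300 µM replaces MV; 1 µM DBMIB, 100 µM DCPIP and 6 mM NH4Cl added. Illumination 2 min through 1% CuSO4 filter. Activity relative to control.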

[6] = Inhibition of photosynthetic phosphorylation from water to methyl viologen in spinach leaves chloroplast; type: functional, Spinacia oleracea; details: read-out: I50
In short: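 ATP synthesis determined titrimetrically by pH change, with 0.05 mM MV as Hill acceptor in 100 mM sorbitol, 5 mM MgCl2, 10 mM KCl, 1 mM tricine pH 8.0. Compounds at 50–300 µM; DCMU at 0.01–10.0 µM as reference. I50 extrapolated from the percent-activity versus concentration plot.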

[7] = Inhibition of light-dependent proton uptake in spinach leaves chloroplast; type: functional, Spinacia oleracea; details: read-out: I50
In short: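 Light-driven proton uptake recorded as a pH rise from 8.0 to 8.1 with a combination microelectrode on an expanded-scale potentiometer. Medium: 100 mM sorbitol, 5 mM MgCl2, 10 mM KCl, 1 mM tricine pH 8.0, 0.05 mM MV. Compounds at 50–300 µM. I50 read from the plot of percent activity against concentration.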

Spinacia oleracea [8] = assay: Inhibition of photophosphorylation in spinach leaves chloroplast assessed as inhibition of noncyclic electron transport from water to methyl viologen in uncoupled condition; type: functional
In short: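 Water→0.05 mM MV O2 uptake measured with a Clark electrode in basal medium (15 mM tricine pH 8.0, 0.5 mM KCN) plus 6 mM NH4Cl as uncoupler, with 2 min actinic illumination. Compounds at 50–300 µM. I50 from the percent-activity versus concentration plot.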

Spinacia oleracea [9] = assay: Effect on uncoupled photosystem 2 of spinach leaves chloroplast assessed as inhibition of electron transport from water to 2,6-dichlorophenol indophenol at 50 uM relative to control; in short: as §2
Spinacia oleracea [10] = assay: Effect on uncoupled photosystem 2 of spinach leaves chloroplast assessed as inhibition of electron transport from water to 2,6-dichlorophenol indophenol at 200 uM relative to control; in short: as §2
Spinacia oleracea [11] = assay: Effect on uncoupled photosystem 2 of spinach leaves chloroplast assessed as inhibition of electron transport from water to 2,6-dichlorophenol indophenol at 250 uM relative to control; in short: as §2
Spinacia oleracea [12] = assay: Effect on uncoupled photosystem 2 of spinach leaves chloroplast assessed as inhibition of electron transport from water to 2,6-dichlorophenol indophenol at 300 uM relative to control; in short: as §2
Spinacia oleracea [13] = assay: Effect on uncoupled photosystem 2 of spinach chloroplast assessed as inhibition of electron transport rate of water to silicomolybdate at 50 uM relative to control
In short: (§3)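 Intact thylakoids from market spinach leaves, stored dark 1 h at 0 °C. Uncoupled medium: 100 mM sorbitol, 5 mM MgCl2, 10 mM KCl, 15 mM tricine pH 8.0, 0.5 mM KCN, 300 µM ferricyanide, 1 µM DBMIB, 100 µM DCPIP, 6 mM NH4Cl, plus 200 µM SiMo and 10 µM DCMU. O2 evolution by Clark electrode under filtered actinic light for 2 min. Activity expressed relative to control.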

Spinacia oleracea [14] = assay: Effect on uncoupled photosystem 2 of spinach chloroplast assessed as inhibition of electron transport rate of water to silicomolybdate at 100 uM relative to control; in short: as §3
Spinacia oleracea [15] = assay: Effect on uncoupled photosystem 2 of spinach chloroplast assessed as inhibition of electron transport rate of water to silicomolybdate at 150 uM relative to control; in short: as §3
Spinacia oleracea [16] = assay: Effect on uncoupled photosystem 2 of spinach chloroplast assessed as inhibition of electron transport rate of water to silicomolybdate at 200 uM relative to control; in short: as §3
Spinacia oleracea [17] = assay: Effect on uncoupled photosystem 2 of spinach chloroplast assessed as inhibition of electron transport rate of water to silicomolybdate at 250 uM relative to control; in short: as §3
Spinacia oleracea [18] = assay: Effect on uncoupled photosystem 2 of spinach chloroplast assessed as inhibition of electron transport rate of water to silicomolybdate at 300 uM relative to control; in short: as §3
Spinacia oleracea [19] = assay: Effect on uncoupled photosystem 2 of spinach leaves chloroplast assessed as inhibition of electron transport from diphenylcarbazide to 2,6-dichlorophenol indophenol at 50 uM relative to control
In short: (§4)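 Tris-treated (0.8 M, pH 8.0) spinach thylakoids in uncoupled medium with 200 µM DPC, 100 µM DCPIP, 1 µM DBMIB and 6 mM NH4Cl. DCPIP reduction followed spectrophotometrically. Activity expressed relative to control.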

Spinacia oleracea [20] = assay: Effect on uncoupled photosystem 2 of spinach leaves chloroplast assessed as inhibition of electron transport from diphenylcarbazide to 2,6-dichlorophenol indophenol at 100 uM relative to control; in short: as §4
Spinacia oleracea [21] = assay: Effect on uncoupled photosystem 2 of spinach leaves chloroplast assessed as inhibition of electron transport from diphenylcarbazide to 2,6-dichlorophenol indophenol at 150 uM relative to control; in short: as §4
Spinacia oleracea [22] = assay: Effect on uncoupled photosystem 2 of spinach leaves chloroplast assessed as inhibition of electron transport from diphenylcarbazide to 2,6-dichlorophenol indophenol at 200 uM relative to control; in short: as §4
Spinacia oleracea [23] = assay: Effect on uncoupled photosystem 2 of spinach leaves chloroplast assessed as inhibition of electron transport from diphenylcarbazide to 2,6-dichlorophenol indophenol at 250 uM relative to control; in short: as §4
Spinacia oleracea [24] = assay: Effect on uncoupled photosystem 2 of spinach leaves chloroplast assessed as inhibition of electron transport from diphenylcarbazide to 2,6-dichlorophenol indophenol at 300 uM relative to control; in short: as §4
Spinacia oleracea [25] = assay: Effect on uncoupled photosystem 2 of spinach leaves chloroplast assessed as inhibition of electron transport from water to 2,6-dichlorophenol indophenol at 150 uM relative to control; in short: as §2

SMILES: COc1cc(C)c2c(=O)c3c(O)cc(OC)cc3oc2c1 [LICHEXANTHONE]
IC50 [1]: > 2000 µM
IC50 (Echinochloa crus-galli [2]): > 2000 µM
IC50 [3]: > 2000 µM
IC50 (Echinochloa crus-galli [4]): > 2000 µM

SMILES: O=C(O)COc1ccc(Cl)cc1Cl [2,4-DICHLOROPHENOXYACETIC ACID]
IC50 (Echinochloa crus-galli [2]): > 230 µM
IC50 [3]: 880 µM
IC50 (Echinochloa crus-galli [4]): > 230 µM

Activity (Spinacia oleracea [5]): 37.5
IC50 [6]: 136 µM
IC50 [7]: 140 µM
Activity (Spinacia oleracea [9]): 64.3
Activity (Spinacia oleracea [10]): Active
Activity (Spinacia oleracea [11]): Active
Activity (Spinacia oleracea [12]): Active
Activity (Spinacia oleracea [13]): 59.1
Activity (Spinacia oleracea [14]): 25
Activity (Spinacia oleracea [15]): 8.4
Activity (Spinacia oleracea [16]): Active
Activity (Spinacia oleracea [17]): Active
Activity (Spinacia oleracea [18]): Active
Activity (Spinacia oleracea [19]): 93.6
Activity (Spinacia oleracea [20]): 86.9
Activity (Spinacia oleracea [21]): 88.9
Activity (Spinacia oleracea [22]): 96
Activity (Spinacia oleracea [23]): 112
Activity (Spinacia oleracea [24]): 135
Activity (Spinacia oleracea [25]): 15.7
SMILES: Cc1cc(O)cc(OC(=O)c2c(C)cc(O)cc2O)c1 [LECANORIN]
Activity (Spinacia oleracea [8]): Active
IC50 [1]: 580 µM
IC50 (Echinochloa crus-galli [2]): 710 µM
IC50 [3]: 760 µM
IC50 (Echinochloa crus-galli [4]): 180 µM

IC50 [6]: 0.14 µM
SMILES: CN(C)C(=O)Nc1ccc(Cl)c(Cl)c1 [DCMU]

SMILES: COC(=O)c1c(C)cc(O)cc1O [METHYL ORSELLINATE]
IC50 [1]: 290 µM
IC50 (Echinochloa crus-galli [2]): 680 µM
IC50 [3]: 360 µM
IC50 (Echinochloa crus-galli [4]): 310 µM

Activity (Spinacia oleracea [5]): 49.7
IC50 [6]: 87.1 µM
IC50 [7]: 59.7 µM
Activity (Spinacia oleracea [9]): 72.1
Activity (Spinacia oleracea [10]): 16.8
Activity (Spinacia oleracea [11]): 4.1
Activity (Spinacia oleracea [12]): Active
Activity (Spinacia oleracea [13]): 93.4
Activity (Spinacia oleracea [14]): 79.9
Activity (Spinacia oleracea [15]): 62.5
Activity (Spinacia oleracea [16]): 41
Activity (Spinacia oleracea [17]): Active
Activity (Spinacia oleracea [18]): Active
Activity (Spinacia oleracea [19]): 84.3
Activity (Spinacia oleracea [20]): 58.5
Activity (Spinacia oleracea [21]): 40.3
Activity (Spinacia oleracea [22]): 33.8
Activity (Spinacia oleracea [23]): 29.9
Activity (Spinacia oleracea [24]): 17.9
Activity (Spinacia oleracea [25]): 31.3
SMILES: Cc1cc(OC(=O)c2c(C)cc(OC(=O)c3c(C)cc(O)cc3O)cc2O)cc(O)c1C(=O)O [GYROPHORIC ACID]
Activity (Spinacia oleracea [8]): Active
IC50 [1]: 2000 µM
IC50 (Echinochloa crus-galli [2]): 2000 µM
IC50 [3]: 2000 µM
IC50 (Echinochloa crus-galli [4]): 2000 µM

SMILES: COC(=O)c1c(C)cc(O)c(C)c1O [ATRARIC ACID]
IC50 [1]: 320 µM
IC50 (Echinochloa crus-galli [2]): 1100 µM
IC50 [3]: 760 µM
IC50 (Echinochloa crus-galli [4]): 610 µM

SMILES: COC(=O)c1c(C)cc(O)c(C=O)c1O [METHYL HAEMATOMMATE]
IC50 (Echinochloa crus-galli [4]): 29 µM

SMILES: Cc1cc(O)cc(O)c1 [ORCINOL]
IC50 [1]: 1000 µM
IC50 (Echinochloa crus-galli [2]): > 8100 µM
IC50 [3]: 1700 µM
IC50 (Echinochloa crus-galli [4]): 1100 µM
